Measured values published in ChEMBL document CHEMBL5338759, “N-Phenyl-1-(phenylsulfonyl)-1H-1,2,4-triazol-3-amine as a New Class of HIV-1 Non-nucleoside Reverse Transcriptase Inhibitor” (J Med Chem, 2023).
pEC50, pIC50: −log10 of the molar value. Blank lines part the entries; values can stand above or below the molecule they belong to. Active and inactive are the calls of the source. No cut-off for these calls is given here.

Assays:
[1] = system: Human immunodeficiency virus 1; test: Antiviral activity against HIV1 harboring A17 mutant infected in human TZM-bl cells; assay type: functional, organism-based; conditions: for pEC50 / pIC50: Human immunodeficiency virus 1, TZM-bl
How it was run: (§1)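 TZM-bl cells (2x10⁵/mL) were infected with mutant virus in the presence of 15 µg/mL DEAE-dextran. A17 (IIIB variant) was grown in H9 cells; the other mutants were NL4-3-based plasmids transfected into 293T cells, then expanded in H9 cells. Compounds were tested at 0.05–500 nM (DMSO constant within an assay) for 48 hr at 37°C. Read-out was luciferase RLU from lysed cells, with at least 6 replicates over multiple days.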

[2] = system: Human immunodeficiency virus 1; test: Antiviral activity against wild type HIV1 IIIB infected in human TZM-bl cells; assay type: functional, organism-based; conditions: Human immunodeficiency virus 1, IIIB
How it was run: (§2)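 TZM-bl cells (2x10⁵/mL) infected with HIV-1 IIIB grown in H9 cells, with 15 µg/mL DEAE-dextran; serial dilutions from 10 mM DMSO stocks, DMSO held constant (0.005% or 0.05%); 37°C, 5% CO₂, 48 hr; cells lysed, luciferase RLU read.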

[3] = system: Human immunodeficiency virus 1; test: Antiviral activity against HIV1 harboring L100I/K103N double mutant infected in human TZM-bl cells; assay type: functional, organism-based; conditions: Human immunodeficiency virus 1, TZM-bl
[4] = biological target: Human immunodeficiency virus type 1 reverse transcriptase (Human immunodeficiency virus 1, UniProt Q72547); test: Inhibition of HIV1 Reverse transcriptase incubated for 30 mins by fluorescence based analysis
[5] = system: TZM; test: Cytotoxicity against human TZM-bl cells assessed as reduction in viability incubated for 48 hrs by CellTiter-Blue cell viability assay
[6] = Neurotoxicity in mouse primary neurons assessed as loss of MAP-2 area incubated for 48 hrs by imaging analysis; assay type: toxicity, cell-based; conditions: neuron
How it was run: (§3)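 Primary E16 CD1 mouse cortex/hippocampus cultures (>95% neurons) treated at 20 days in vitro with 10X dilutions made in artificial CSF, final 0.1–10,000 nM, for 48 hr; fixed in methanol:acetic acid (97:3), stained for MAP-2; relative MAP-2 intensity and area quantified by image analysis, […] (±SD) fitted from dose response.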

[7] = system: Human immunodeficiency virus 1; test: Antiviral activity against HIV1 harboring K103N mutant infected in human TZM-bl cells; assay type: functional, organism-based; conditions: Human immunodeficiency virus 1, TZM-bl; how it was run: as §1
[8] = Neurotoxicity in mouse primary neurons assessed as loss of MAP-2 intensity incubated for 48 hrs by imaging analysis; assay type: toxicity, cell-based; conditions: neuron; how it was run: as §3
[9] = Selectivity ratio of IC50 for antiviral activity against wild type HIV1 IIIB infected in human TZM-bl cells to IC50 for antiviral activity against HIV1 harboring L100I/K103N double mutant infected in human TZM-bl cells; assay type: toxicity, cell-based; conditions: human immunodeficiency virus 1
How it was run: (§4)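 TZM-bl cells (2x10⁵/mL) with 15 µg/mL DEAE-dextran were infected with HIV-1 IIIB, A17 (K103N/Y181C) IIIB variant, or NL4-3-based NNRTI-resistant mutants. Compound was present at 0.05–500 nM (DMSO held constant, 0.005% or 0.05%) for 48 hr at 37°C, 5% CO₂.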

[10] = Selectivity ratio of IC50 for antiviral activity against wild type HIV1 IIIB infected in human TZM-bl cells to IC50 for antiviral activity against HIV1 harboring K103N mutant infected in human TZM-bl cells; assay type: toxicity, cell-based; conditions: human immunodeficiency virus 1; how it was run: as §4
[11] = Neurotoxicity in mouse primary neurons assessed as loss of MAP-2 intensity at 0.0001 to 10 uM incubated for 48 hrs by semi-quantitative analysis; conditions: neuron
[12] = system: Human immunodeficiency virus; test: Antiviral activity against wild type HIV IIIB infected in human TZM-bl cells; assay type: functional, organism-based; conditions: Human immunodeficiency virus 1, IIIB; how it was run: as §2
[13] = Safety index, ratio of TC10 for neurotoxicity in mouse primary neurons assessed as loss of MAP-2 intensity to EC50 for antiviral activity against wild type HIV1 IIIB infected in human TZM-bl cells; assay type: toxicity, cell-based; conditions: mouse primary neurons, TZM-bl cells
How it was run: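 Primary neuronal cultures from cortex/hippocampus of E16 CD1 mouse embryos (>95% neurons). Cells were then methanol:acetic acid-fixed and MAP-2 stained, and intensity was image-quantified. S-index = TC10/(100×EC50 vs HIV-1 IIIB in TZM-bl).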

[14] = Selectivity ratio of IC50 for antiviral activity against wild type HIV1 IIIB infected in human TZM-bl cells to IC50 for antiviral activity against HIV1 harboring Y181C mutant infected in human TZM-bl cells; assay type: toxicity, cell-based; conditions: human immunodeficiency virus 1; how it was run: as §4
[15] = Selectivity ratio of IC50 for antiviral activity against wild type HIV1 IIIB infected in human TZM-bl cells to IC50 for antiviral activity against HIV1 harboring A17 mutant infected in human TZM-bl cells; assay type: toxicity, cell-based; conditions: human immunodeficiency virus 1; how it was run: as §4
[16] = system: TZM; test: Cytotoxicity against human TZM-bl cells assessed as reduction in cell viability by MTS assay; assay type: functional
[17] = system: Human immunodeficiency virus 1; test: Antiviral activity against HIV1 harboring Y181C mutant infected in human TZM-bl cells; assay type: functional, organism-based; conditions: Human immunodeficiency virus 1, TZM-bl; how it was run: as §1
[18] = Selectivity index, ratio of CC50 for cytotoxicity against human TZM-bl cells assessed as reduction in cell viability by MTS assay to EC50 for antiviral activity against wild type HIV1 IIIB infected in human TZM-bl cells; assay type: toxicity, cell-based; conditions: read-out: Ratio CC50/EC50
[19] = Selectivity index, ratio of CC50 for cytotoxicity against human TZM-bl cells assessed as reduction in cell viability by MTS assay to EC50 for antiviral activity against HIV1 harboring A17 mutant infected in human TZM-bl cells; assay type: toxicity, cell-based; conditions: read-out: Ratio CC50/EC50
[20] = system: Neuron; test: Induction of calcium accumulation at acute phase in primary mouse neuron at 1 uM; assay type: functional, cell-based
How it was run: (§5)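 Primary E16 CD1 mouse cortex/hippocampus neurons on coverslips, 14–18 days in vitro, loaded 30 min with 2 µM Fluo-4 AM in aCSF; three baseline images, then compound or vehicle in aCSF added at 1 µM final. Baseline fluorescence subtracted; changes averaged over all cells from at least triplicate runs, acute and delayed phases.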

[21] = system: Neuron; test: Induction of calcium accumulation at delayed phase in primary mouse neuron at 1 uM; assay type: functional, cell-based; how it was run: as §5

Compound: CC(=O)Nc1nc(C)c(S(=O)(=O)n2nc(Nc3cc(Cl)c(Cl)cc3Cl)nc2N)s1
- pEC50 [1]: < 6.00
- pEC50 [2]: < 6.00

Compound: N#Cc1ccc(Nc2nc(N)n(S(=O)(=O)c3cccc4cc(C#N)ccc34)n2)cc1
- pIC50 [3]: 5.82
- pIC50 [1]: 7.26
- pIC50 [4]: 6.15
- CC50 [5]: 7800 nM
- TC10 [6]: 50 nM
- pIC50 [7]: 8.06
- TC10 [8]: 170 nM
- Ratio IC50 [9]: 6700
- Ratio IC50 [10]: 39
- Activity [11]: Non-Toxic
- pIC50 [12]: 9.49
- selectivity ratio [13]: 5.4
- Ratio IC50 [14]: 80
- Ratio IC50 [15]: 240
- CC50 [16]: 7800 nM
- pIC50 [17]: 7.74
- pIC50 [2]: 9.64
- selectivity ratio [18]: 22000
- selectivity ratio [19]: 160

Compound: N#CCc1ccc2c(S(=O)(=O)n3nc(Nc4ccc(C#N)c(Cl)c4)nc3N)cccc2c1
- pEC50 [1]: 6.82
- pEC50 [2]: 9.22

Compound: O=C1Nc2ccc(Cl)cc2[C@@](C#CC2CC2)(C(F)(F)F)O1 [EFAVIRENZ]
- pEC50 [1]: 7.74
- TC10 [6]: 70 nM
- Activity [20]: inactive
- Activity [21]: Active
- Activity [11]: Non-Toxic
- pIC50 [12]: 9.18
- CC50 [16]: > 5000 nM
- pEC50 [2]: 9.17

Compound: Nc1nc(Nc2ccc(Cl)cc2)n(S(=O)(=O)c2cnn(-c3ccc(C(F)(F)F)cn3)c2)n1
- Activity [1]: inactive
- pEC50 [2]: > 7.00

Compound: Cn1cnc(S(=O)(=O)n2nc(N)nc2Nc2ccc(Cl)cc2)c1
- Activity [1]: inactive
- pEC50 [2]: > 7.00

Compound: Nc1nc(Nc2ccc(Cl)cc2)nn1S(=O)(=O)c1ccc2ccccc2c1
- pIC50 [4]: 6.55
- TC10 [8]: 6100 nM
- Activity [11]: Non-Toxic
- pIC50 [12]: 8.03
- selectivity ratio [13]: 6.5
- Activity [16]: inactive

Compound: N#Cc1ccc2c(S(=O)(=O)n3nc(Nc4ccc(C#N)c(C#N)c4)nc3N)cccc2c1
- pIC50 [3]: 5.98
- pIC50 [1]: 8.89
- pIC50 [4]: 6.46
- CC50 [5]: 27000 nM
- pIC50 [7]: 8.23
- TC10 [8]: 4500 nM
- Ratio IC50 [9]: 3500
- Ratio IC50 [10]: 8.9
- Activity [11]: Non-Toxic
- pIC50 [12]: 9.49
- selectivity ratio [13]: 140
- Ratio IC50 [14]: 140
- Ratio IC50 [15]: 41
- CC50 [16]: 28000 nM
- pIC50 [17]: 8.43
- pEC50 [2]: 9.68
- selectivity ratio [18]: 130000
- selectivity ratio [19]: 570

Compound: Nc1nc(Nc2ccc(Cl)cc2)n(S(=O)(=O)c2ccc(Cl)s2)n1
- Activity [1]: inactive
- pEC50 [2]: > 7.00

Compound: N#Cc1ccc2c(S(=O)(=O)n3nc(Nc4ccc(C#N)c(Cl)c4)nc3N)cccc2c1
- pEC50 [1]: 7.40
- CC50 [16]: 6000 nM
- pEC50 [2]: 9.38
- selectivity ratio [18]: 17000
- selectivity ratio [19]: 240

Compound: Cc1nc(C)c(S(=O)(=O)n2nc(Nc3ccc(C#N)c(Cl)c3)nc2N)s1
- pEC50 [1]: 6.51
- pEC50 [2]: 9.06

- pEC50 [2]: 7.49
Compound: Cc1cc(C)c(S(=O)(=O)n2nc(Nc3ccc(Cl)cc3)nc2N)c(C)c1

Compound: N#C/C=C/c1ccc2c(S(=O)(=O)n3nc(Nc4ccc(CC#N)cc4)nc3N)cccc2c1
- pEC50 [1]: 7.61
- CC50 [16]: 910 nM
- pEC50 [2]: 9.66
- selectivity ratio [18]: 4100

Compound: Cc1cc(/C=C/C#N)cc(C)c1Nc1ccnc(Nc2ccc(C#N)cc2)n1 [RILPIVIRINE]
- pIC50 [3]: 7.85
- pIC50 [1]: 9.10
- pIC50 [4]: 6.80
- CC50 [5]: > 5000 nM
- TC10 [6]: 600 nM
- pIC50 [7]: 8.89
- Activity [20]: inactive
- TC10 [8]: 930 nM
- Activity [11]: Non-Toxic
- pIC50 [12]: 9.46
- CC50 [16]: > 5000 nM
- pIC50 [17]: 8.89
- pIC50 [2]: 9.48

Compound: N#Cc1ccc(Nc2nc(N)n(S(=O)(=O)c3c(Cl)nc4sccn34)n2)cc1
- pEC50 [1]: 6.15
- pEC50 [2]: 8.75

Compound: CN(C)c1cccc2c(S(=O)(=O)n3nc(Nc4ccc(Cl)cc4)nc3N)cccc12
- pEC50 [1]: < 6.00
- pEC50 [2]: 7.97
